The source of these data is ChEMBL document CHEMBL1649406, “Synthesis and anti-mycobacterial activities of triazoloquinolones” (Eur J Med Chem, 2011).

Values after ≈ are worked out from the molar mass of the structure shown.

What is called MIC is the lowest concentration found to suppress growth. Higher therefore signals a need for much substance.

This assay relates to Mycobacterium tuberculosis. Nature of the assay: Antimycobacterial activity against Mycobacterium bovis BCG after 7 days by broth microdilution method. It is filed as functional. The following applies: variant bovis BCG, 168 h. The method in brief: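 Strains were pre-grown in Middlebrook 7H11 with OADC. The microdilution assay ran in sealed 96-well plates at 37 °C and was read after 72 h for M. smegmatis mc²155 and after 7 days for M. bovis BCG.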
A general note: Dilution methods test growth across graded concentrations, often in twofold steps.
As to `CCOC(=O)c1cn(C)c2c(ccc3c2nnn3Cc2ccccc2)c1=O`, the MIC was determined as 64 µg/mL (≈ 177 µM).
For the compound `CCOC(=O)c1cn(CC)c2c(ccc3c2nnn3Cc2ccccc2)c1=O`, the MIC was greater than 128 µg/mL.
Next, `C=CCn1cc(C(=O)OCC)c(=O)c2ccc3c(nnn3Cc3ccccc3)c21`: 64 µg/mL (≈ 165 µM); `CCCCn1cc(C(=O)OCC)c(=O)c2ccc3c(nnn3Cc3ccccc3)c21`: 64 µg/mL (≈ 158 µM).
For `CCOC(=O)c1cn(C(C)(C)C)c2c(ccc3c2nnn3C)c1=O`, 8 µg/mL (≈ 24.4 µM) was the least that counted as inhibitory (MIC).
With `C=C(C)Cn1cc(C(=O)OCC)c(=O)c2ccc3c(nnn3C)c21`, the MIC was greater than 128 µg/mL.
In turn, `CCOC(=O)c1cn(CC2CC2)c2c(ccc3c2nnn3C)c1=O` returned an MIC of 64 µg/mL (≈ 196 µM).
Take `CCOC(=O)c1cn(CC2CCC2)c2c(ccc3c2nnn3C)c1=O`: the MIC is 64 µg/mL (≈ 188 µM).
`Cn1cc(C(=O)O)c(=O)c2ccc3c(nnn3Cc3ccccc3)c21` displayed an MIC of 4 µg/mL (≈ 12 µM).
In turn, `CCn1cc(C(=O)O)c(=O)c2ccc3c(nnn3Cc3ccccc3)c21` yielded an MIC of 16 µg/mL (≈ 45.9 µM).
Consider `C=CCn1cc(C(=O)O)c(=O)c2ccc3c(nnn3Cc3ccccc3)c21`, for which the MIC was determined as 8 µg/mL (≈ 22.2 µM).
`CCCCn1cc(C(=O)O)c(=O)c2ccc3c(nnn3Cc3ccccc3)c21` displayed a minimum inhibitory concentration (MIC) of 64 µg/mL (≈ 170 µM).
In the case of `Cn1nnc2c3c(ccc21)c(=O)c(C(=O)O)cn3C(C)(C)C`, the MIC worked out at 16 µg/mL (≈ 53.3 µM).
In the case of `C=C(C)Cn1cc(C(=O)O)c(=O)c2ccc3c(nnn3C)c21`, 32 µg/mL (≈ 107 µM) was the least that counted as inhibitory (MIC).
In turn, `Cn1nnc2c3c(ccc21)c(=O)c(C(=O)O)cn3CC1CC1` displayed an MIC of 16 µg/mL (≈ 53.6 µM).
Consider `Cn1nnc2c3c(ccc21)c(=O)c(C(=O)O)cn3CC1CCC1`, for which the MIC stood at 16 µg/mL (≈ 51.2 µM).
Compound `Cn1cc(C(=O)O)c(=O)c2ccc3c(nnn3C)c21` registered an MIC of 4 µg/mL (≈ 15.5 µM).
The compound `O=C(O)c1cn(C2CC2)c2cc(N3CCNCC3)c(F)cc2c1=O` [CIPROFLOXACIN] returned an MIC of 0.25 µg/mL (≈ 0.754 µM).
`CC[C@@H](CO)NCCN[C@@H](CC)CO` [ETHAMBUTOL] displayed an MIC of 2 µg/mL (≈ 9.79 µM).
